Reference: ChEMBL document CHEMBL4513216, “Probing the Open Global Health Chemical Diversity Library for Multistage-Active Starting Points for Next-Generation Antimalarials” (ACS Infect Dis, 2020)

Experiment: Toxicity liver stage against HepG2, at 10uM
Type: cell-based
Design: test concentration 10 uM, cell line HepG2-A16-CD81EGFP
Conditions: human, HepG2-A16-CD81EGFP cells; read-out: INHIBITION
Summary of the method: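 Uninfected HepG2-A16-CD81EGFP cells, 3 × 10^3 per well, 1536-well, plated on prespotted compound at 10 μM final, parasite-free screening media added to match infected plates; puromycin 10 μM positive, DMSO 0.5% negative; run in parallel with 48 h PbLuc assay at 37 °C, 5% CO2; viability by CellTiter-Glo luminescence, normalized to controls.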

Row | Compound | cytotoxicity at 10 µM [%]
1 | Cc1ccc(CNC2(Cc3cc(-c4ccc(F)cc4)on3)COC2)o1 | 8.13
2 | Cc1cccc2c1nc1n2[C@@H](CNC(=O)NC(C)C)COC1 | 0.0962
3 | CCS(=O)(=O)c1ccc2oc([C@H]3CCN(Cc4ccccn4)C3)nc2c1 | -0.125
4 | O=C(Nc1ccccc1)[C@H]1CN2CC[C@H]1C[C@@H]2Cn1cc(CCO)nn1 | -0.843
5 | O=C([C@@H]1Cc2[nH]cnc2CN1CC1CC1)N1CCCC1 | 2.5
6 | O=C(c1cccnc1Oc1ccc(Cl)cc1)N1CC[C@@H](O)C1 | -3.36
7 | CCOc1ccc(NC(=O)C2OC(c3cccs3)=NN2C(C)=O)cc1 (stereo unspecified) | 4.77
8 | O=C1CC(c2ccccc2)c2c(c(C(=O)O)cn2-c2ccccc2)N1 (stereo unspecified) | -0.0616
9 | CN(C)S(=O)(=O)N1CCN(C(=O)c2cc(-c3ccc(Br)s3)n[nH]2)CC1 | -2.66
10 | CN(C)C(=O)N1Cc2ccccc2C2(CCN(C3CCOCC3)CC2)C1 | 7.21
11 | CC(C)CNC(=O)N1C[C@H]2CCN[C@H]2C1 | 7.12
12 | CCc1cnc(N2CCC3(CC2)CCN(c2cnn(C)c2)C3=O)nc1 | -2.2
13 | CNC(=O)C1CCC2(CCN(c3ncc(C)cn3)CC2)CO1 (stereo unspecified) | -4.66
14 | CN(C)C(=O)CN1CCC2(CCCN(c3ncc(F)cn3)C2)C1=O (stereo unspecified) | 9.51
15 | CC(C)CNc1nc(C(=O)/N=c2\[nH]nc(C(C)(C)C)s2)cs1 | 9.6
16 | CC(C)CC(=O)N1CCCn2cnc(CN3CCCC3=O)c2C1 | -6.42
17 | c1cnc(N2CCCC(Cc3nccs3)C2)nc1 (stereo unspecified) | 0.45
18 | CC(C)C(=O)NCCc1cc2nc(-c3ccncc3)ccn2n1 | 4.94
19 | CCCS(=O)(=O)N1CCN(C(C)(C)CO)CC1 | -0.45
20 | Cc1nn(C)c(Cl)c1C1CCCN1c1ncnc2c1CCC2 (stereo unspecified) | 19.1
21 | CCCn1cc(NC(=O)Nc2ccc(F)c(C(=O)NC)c2)cn1 | 6.98
22 | CCOc1ccccc1C(=O)NCc1nncn1C1CC1 | 3.3
23 | COc1cc(CNC(=O)c2cc(Cl)ccc2F)ccn1 | -2.69

Row | Compound | cytotoxicity at 10 µM [%]
24 | CC(NC(=O)NC1CC1)c1nc(-c2ccccc2)cs1 (stereo unspecified) | -5.83
25 | CCOCCN1CCN(CCOC)CC1C (stereo unspecified) | -4.2
26 | OC(CNCCn1cccn1)COc1cccc(C(F)(F)F)c1 (stereo unspecified) | -19.7
27 | O=C(NC1CCC(O)CC1)c1cnc2c(cnn2C2CCCC2)c1 (stereo unspecified) | -3.79
28 | COc1ccc(CNCC2CN(C3CC3)CCO2)cc1F (stereo unspecified) | -12.4
29 | Cc1ccc(C)c(S(=O)(=O)CCN2CCCC2Cn2cncn2)c1 (stereo unspecified) | -8.5
30 | CN(CCc1ccncc1)Cc1nccn1Cc1ccccc1 | 15.1
31 | Cc1nc(CN(C)Cc2cc3c(cc2OC(F)F)OCO3)oc1C | 2.22
32 | CC(=O)NCCNC(=O)NCCCc1cccc(F)c1 | 10.5
33 | CS(=O)(=O)NCCNC(=O)c1cnc(-c2ccccc2)nc1 | 5.3
34 | COc1ccc(Oc2ccc(CNC(=O)C(C)n3cncn3)cn2)cc1 (stereo unspecified) | 5.42
35 | CCCN1CCN(C(=O)c2cccnc2-n2cncn2)CC1 | 5.28
36 | O=C(CCCOc1ccccc1F)Nc1cc[nH]n1 | -11
37 | CC(NC(=O)C(C)(C)C#N)c1ccc(OCC2CC2)c(F)c1 (stereo unspecified) | 2.31
38 | Cc1ccc(S(N)(=O)=O)cc1C(=O)NCC1Cc2ccccc2O1 (stereo unspecified) | 3.04
39 | Cc1cccc(N(C)Cc2nc3c(cnn3C)c(=O)[nH]2)c1C | -9.23
40 | CCN(Cc1nc2c(cnn2C)c(=O)[nH]1)c1cc(C)ccc1C | -11.3
41 | NC(=O)C1CCN(C(=O)Cc2ccc(Cl)c(Cl)c2)CC1 | 5.82
42 | Cc1ccsc1C(=O)NC(C)c1ccc2c(c1)CCC(=O)N2 (stereo unspecified) | -12.4
43 | Cc1cnc(CCNC(Cc2ccncc2)C(F)(F)F)s1 (stereo unspecified) | 24.4
44 | O=C1NCCCCC1NCc1csc(-c2ccsc2)n1 (stereo unspecified) | 3.27
45 | CCc1cnc(CN2CCC(O)(c3cc(OC)cc(OC)c3)CC2)o1 | -0.276
46 | O=C(O)CSc1nc(-c2ccc3c(c2)CCC3)n[nH]1 | 1.88

Row | Compound | cytotoxicity at 10 µM [%]
47 | CC(C)c1nc2n(n1)CC(NCCc1cccs1)CC2 (stereo unspecified) | -5.71
48 | CNS(=O)(=O)c1cccc(CNC(=O)c2cnn(C)c2C)c1 | 0.857
49 | CCCC(C#N)NC(=O)Cc1csc(CC)n1 (stereo unspecified) | -2.08
50 | CC(C)CCN(C(=O)CCn1cc(S(N)(=O)=O)cn1)C1CC1 | 3.92
51 | COc1ccnc(NC2CCN(CC(=O)N3CCCC3)CC2)n1 | -7.88
52 | CC1CN=C(N2CCN(C(=O)Nc3nc(-c4ccccc4)ns3)CC2)S1 (stereo unspecified) | 10.6
53 | CN(C)CC(=O)N1CCO[C@@H]2CC(COCc3ccncc3)C[C@H]21 (stereo partly specified) | -108
54 | Cn1cc(CN2CCOCC3(CCN(C4CCOCC4)C3)C2)cn1 (stereo unspecified) | -3.92
55 | COCC1CC2(CCN(Cc3cccnc3)CC2)CN1C(C)C (stereo unspecified) | -4.21
56 | COCCN1C[C@@H]2[C@@H](OC)CCN(C(=O)c3cccc(OC)c3)[C@@H]2C1 | -1.01
57 | Cc1ccc(NC2(C(=O)NCc3c(C)n[nH]c3C)CCCC2)cc1 | 3.73
58 | O=S(=O)(NCC1CCCN(Cc2ccccc2F)C1)C1CC1 (stereo unspecified) | -8.27
59 | COc1cc2c(cc1C(=O)N1CCCCC1c1ccccn1)CCC2 (stereo unspecified) | -2.8
60 | CN(C)c1ccc(C(=O)N2CCCN(C3CCCCC3)CC2)cn1 | -6.46
61 | Cn1cc(Cl)c(CN(Cc2ccsc2)CC2CCCO2)n1 (stereo unspecified) | -3.84
62 | O=C(O)[C@@H]1CN(C(=O)CCC(F)(F)F)C[C@H]1c1ccncc1 | 0.108
63 | CN(C)c1nc(NCCc2ccccn2)ncc1F | -4.84
64 | Cc1nc(C(=O)N[C@H]2COC[C@@H]2N2CCCCC2)cs1 | 15.5
65 | COc1ccc(C(=O)NCc2ccon2)cc1F | 0.824
66 | CC(C)(C)SCCN1CC(=O)N2CC[C@@H](O)C[C@H]2C1=O | 4.01
67 | CCNC(=O)[C@@H]1C[C@@H](N)CN1C(=O)c1[nH]c2ccccc2c1CC | 0.106
68 | O=C(O)C(c1cccc2c1OCC2)N1CCC(N2CCSCC2)CC1 (stereo unspecified) | 6.14
69 | Cc1ccnc(NCCNC(=O)c2ccccc2NCC(=O)O)c1 | -12.7

Row | Compound | cytotoxicity at 10 µM [%]
70 | Cc1cc(C)n(CCNC(=O)c2ncc[nH]2)c(=O)n1 | 2.84
71 | CC(=O)Nc1cccc(C(=O)Nc2cnc3n2CCCC3)c1 | 4.36
72 | COC(=O)c1cccn1C1CCN(C(=O)c2ccc(C)cc2O)CC1 | -6.97
73 | O=C(c1cccn1Cc1cccs1)N1CCC(C(=O)N2CCCC2)CC1 | -1.23
74 | Cc1cc(CN(C)C2CCCN(Cc3noc(C4CC4)n3)C2)on1 (stereo unspecified) | -1.68
75 | O=C(NCc1ccccc1Cn1cncn1)C1CCC1 | -4.43
76 | O=C(CCCOc1ccc(F)cc1F)N1CCCC(n2cccn2)C1 (stereo unspecified) | -4.75
77 | CC(=O)Nc1nc(CN2CCn3c(C)nnc3C2)cs1 | -1.68
78 | CCNC(=O)CNCc1c(C(C)C)nn(C)c1N1CCOCC1 | -6.45
79 | CCc1ocnc1C(=O)N1CCCC1c1noc(C(C)C)n1 (stereo unspecified) | -8.69
80 | CCOc1ncccc1CNC(=O)N1CCC(n2cncn2)CC1 | -1.26
81 | CN(C)c1ncccc1CNS(=O)(=O)c1c(F)cccc1F | -9.91
82 | COC(=O)c1cccn1C1CCN(Cc2cccnc2)CC1 | -25.6
83 | Cc1cn2nc(N3CCCCC3Cn3cccn3)sc2n1 (stereo unspecified) | -1.14
84 | O=C(c1ccc(NC2CC2)nc1)N1CCC(Nc2cccnn2)CC1 | -12.6
85 | CC(C)c1nc2c(n1C)CCN(CC(=O)Nc1ccncc1)C2 | 0.698
86 | CCN(Cc1ccc(OC)c(F)c1)Cc1nc2c(cnn2C)c(=O)[nH]1 | 2.2
87 | CC(=O)N(Cc1noc(C)n1)C1CCN(Cc2ncc(C(C)C)o2)C1 (stereo unspecified) | -13.2
88 | Cn1cnnc1C1CCCN(C(=O)c2cc(Cl)cc(Cl)c2)C1 (stereo unspecified) | -9.91
89 | Cc1cnn(CC2CCCN2C(=O)c2cccc3c2OCO3)c1 (stereo unspecified) | -5.25
90 | Cc1cc(NC(=O)C(C)N2CCN(c3nccs3)CC2)on1 (stereo unspecified) | -12.6
91 | Cc1cc(C)n(CC2CN(CC(=O)Nc3nncs3)CCO2)n1 (stereo unspecified) | -2.97
92 | Cc1cnn(C2CCCN(C(=O)c3ccc(N(C)C)nn3)C2)c1 (stereo unspecified) | -5.36

Row | Compound | cytotoxicity at 10 µM [%]
93 | COc1c(CNCc2ccc(CN(C)C)cc2)c(C(C)C)nn1C | -11.2
94 | Cc1cc(CN(C)C(=O)c2cccc(N3CCCC3=O)c2)no1 | 0.376
95 | CN(C)c1ncccc1CNC(=O)N1CCCC1CN1CCCCC1 (stereo unspecified) | -0.986
96 | Cc1nc(C)n(C2CCCN(C(=O)c3csnn3)C2)n1 (stereo unspecified) | -5.48
97 | COc1ccc(C(=O)N2CCCC(CNS(C)(=O)=O)C2)cc1F (stereo unspecified) | -5.45
98 | Cc1cc(NC(=O)C(C)N2CCCN(c3nccs3)CC2)on1 (stereo unspecified) | 1.79
99 | CC(C)C(=O)N(C)Cc1nc(N2CCCC2)ncc1-c1ccncc1 | 6.54
100 | COc1cccc(CN2CCC3(CC2)CCN(c2ncccn2)C3)c1 | -7.46
101 | CCS(=O)(=O)N1CCOCC2(CCN(c3ccccn3)C2)C1 (stereo unspecified) | 5.66
102 | CN1CCN(Cc2cn3c(n2)CN(C2CCOCC2)CC3)CC1 | 3.91
103 | c1cc(CN2C[C@@H]3OCCN(CCN4CCCC4)[C@@H]3C2)cs1 | -1.46
104 | CNC(=O)[C@H]1C[C@@H]2CN(C(=O)c3ccc(C)nc3)C[C@@H]2N1C(C)C | -116
105 | CCOCC1CN(Cc2nccs2)Cc2nn(CC3CC3)cc21 (stereo unspecified) | -1.81
106 | O=C(O)c1cc2c(nc1-c1ccsc1)CCN(C1CCOC1)CC2 (stereo unspecified) | 15
107 | c1cnc(N2CC3(CCN(Cc4ccncc4)C3)C2)nc1 | -82.8
108 | CN(C)C(=O)CN1CCOCC2(C1)CN(c1ncccn1)CCO2 (stereo unspecified) | 1.71
109 | CC1c2ncc(CN3CCN(C)CC3)n2CCN1Cc1ccc(F)cc1 (stereo unspecified) | 2.49
110 | Cc1ncsc1CN1CC[C@H]2OCC[C@@]2(C(=O)N2CCOCC2)C1 | 6.91
111 | CN(C)c1nc2c(c(N(C)C)n1)CCN(C(=O)CN1C[C@H]3CC[C@@H]1C3)C2 | 4.45
